{"source": "paper PMC9839614", "about": "(Cancer cell, 2022)", "key": {"[1]": {"conditions": "first-in-human study, advanced solid tumors; cited from earlier work"}, "MOLM-13 parental cells": {"test_system": "MOLM-13 parental cells", "experiment": "Drug treatment IC50 measurement", "type": "cell-based", "conditions": "Homo sapiens, MOLM-13, read-out: IC50 (cell viability)", "method_in_brief": "(§1)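 MOLM-13 cells (parental or venetoclax-resistant) were plated and exposed to the test compound across a range of concentrations, with at least three technical replicates per concentration per cell line. Viability was read by CellTiter-Glo luminescence. IC50 was calculated from technical triplicates within each experiment, over n=3 experiments, and reported as mean with SEM.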"}, "[2]": {"test_system": "venetoclax-resistant MOLM-13 cell lines", "experiment": "Drug treatment IC50 measurement", "type": "cell-based, human", "method_in_brief": "as §1"}, "[3]": {"test_system": "RNA splicing in MOLM-13 cells", "experiment": "RNA-seq alternative splicing analysis", "type": "cell-based, human", "conditions": "48 hours, SM09419 100 nM, venetoclax 10 nM", "method_in_brief": "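Total RNA was extracted from MOLM-13 cells with an RNeasy column kit for RNA-seq. Before downstream analysis, FASTQ reads were trimmed of sequencing adapters and of low-quality reads (Q<15).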"}}, "data": [{"smiles": "CN1CCN(c2cc(C(=O)Nc3cc4cc(-c5cnn(C)c5)ccc4cn3)ccn2)CC1", "note": "[Cirtuvivint]", "values": [{"measurement": "Grade 3 anemia rate", "setting": "[1]", "result": "< 15", "unit": "%"}]}, {"smiles": "CC1(C)CCC(CN2CCN(c3ccc(C(=O)NS(=O)(=O)c4ccc(NCC5CCOCC5)c([N+](=O)[O-])c4)c(Oc4cnc5[nH]ccc5c4)c3)CC2)=C(c2ccc(Cl)cc2)C1", "note": "[venetoclax]", "values": [{"measurement": "IC50", "setting": "MOLM-13 parental cells", "result": "~15", "unit": "nM"}, {"measurement": "IC50", "setting": "[2]; Homo sapiens, MOLM-13, 504 h, read-out: IC50 (cell viability)", "result": "> 99", "unit": "nM"}, {"measurement": "IC50 of resistant cell lines relative to parental cells", "setting": "[2]; venetoclax-resistant vs parental MOLM-13", "result": "approximately six times greater"}, {"measurement": "Effect on RNA splicing", "setting": "[3]", "result": "no significant effects on RNA splicing"}]}]}
